ChEMBL document CHEMBL4308845, “Allosteric Activation of Striatal-Enriched Protein Tyrosine Phosphatase (STEP, PTPN5) by a Fragment-like Molecule” (J Med Chem, 2019)
Activity calls are given as the source filed them. The rule behind the calls is not given here.

Key:
Homo sapiens [1] = species: Homo sapiens; assay: Activation of human STEP46 (197 to 565 residues) expressed in Escherichia coli BL21(DE3) using pFyn peptide substrate after 60 mins by RapidFire MS/MS assay relative to control
Summary of the method: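 Unlabeled Fyn peptide with STEP46 (50 nM final) and compound (500 μM final) in 50 mM HEPES, 0.02% Brij35, 1 mM DTT; 1 h at room temperature. Stopped with sodium orthovanadate (12 μM final), internal standard peptide added, dephosphorylation quantified by RapidFire MS/MS using MRM in positive mode.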

[2] = biological target: T1, Tyrosine-protein phosphatase non-receptor type 5 (Mus musculus) (UniProt P54830); assay: Activation of mouse STEP PTP domain (244 to 539 residues) expressed in Escherichia coli BL21(DE3) at 500 uM using biotin-pFyn peptide substrate after 60 mins by AlphaLISA assay
T1 sequence (whole entry): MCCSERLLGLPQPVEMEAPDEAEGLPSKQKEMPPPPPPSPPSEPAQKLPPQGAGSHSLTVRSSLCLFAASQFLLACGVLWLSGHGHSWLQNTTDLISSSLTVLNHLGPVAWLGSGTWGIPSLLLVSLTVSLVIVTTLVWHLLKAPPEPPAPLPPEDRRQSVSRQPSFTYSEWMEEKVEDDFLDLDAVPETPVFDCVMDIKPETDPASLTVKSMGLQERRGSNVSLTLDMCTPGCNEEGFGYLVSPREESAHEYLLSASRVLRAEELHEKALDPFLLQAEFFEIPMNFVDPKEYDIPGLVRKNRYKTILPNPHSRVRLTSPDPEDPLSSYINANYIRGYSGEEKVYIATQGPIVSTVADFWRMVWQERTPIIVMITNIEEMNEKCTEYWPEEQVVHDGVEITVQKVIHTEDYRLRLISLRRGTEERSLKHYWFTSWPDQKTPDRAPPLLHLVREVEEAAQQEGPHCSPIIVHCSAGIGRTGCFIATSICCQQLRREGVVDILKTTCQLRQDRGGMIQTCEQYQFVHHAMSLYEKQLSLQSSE

[3] = biological target: T2, Tyrosine-protein phosphatase non-receptor type 2 (Homo sapiens) (UniProt P17706); assay: Activation of human TCPTP (2 to 345 residues) at 500 uM using biotin-Ahx-EDT-pY-Y-RKG-amide as substrate measured after 2 hrs by AlphaLISA assay
T2 sequence (whole entry): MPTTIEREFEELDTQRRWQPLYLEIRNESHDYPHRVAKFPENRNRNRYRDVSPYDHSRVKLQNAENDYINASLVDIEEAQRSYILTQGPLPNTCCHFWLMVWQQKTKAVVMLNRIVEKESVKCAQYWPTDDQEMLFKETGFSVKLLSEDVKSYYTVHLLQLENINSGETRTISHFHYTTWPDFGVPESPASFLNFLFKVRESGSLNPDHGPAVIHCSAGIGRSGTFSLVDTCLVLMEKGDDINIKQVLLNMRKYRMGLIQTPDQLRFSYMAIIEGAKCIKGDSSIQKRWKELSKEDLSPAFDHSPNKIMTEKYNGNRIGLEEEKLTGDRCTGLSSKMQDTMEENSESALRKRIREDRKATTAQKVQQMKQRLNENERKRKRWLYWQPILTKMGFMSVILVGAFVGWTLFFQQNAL
Summary of the method: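 In-house TC-PTP (2−345) at 500 pM final, preincubated 10 min at 24 °C with compound (up to 500 μM), then EDT-pY-Y-RKG-amide substrate (1.4 μM final); 1.5 h at 24 °C, stopped with 200 μM orthovanadate. Competition AlphaScreen with biotin-Ahx-EDT-pY-Y-RKG-amide (2.5 nM) and antibody 4G10 (500 pM), 2 h at 24 °C. Quantified from on-plate standard curve.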

[4] = biological target: T3, Tyrosine-protein phosphatase non-receptor type 1 (Homo sapiens) (UniProt P18031); assay: Activation of human PTP1B (1 to 405 residues) at 500 uM preincubated for 10 mins followed by pFYN substrate addition and measured after 1.5 hrs by AlphaLISA assay
T3 sequence (whole entry): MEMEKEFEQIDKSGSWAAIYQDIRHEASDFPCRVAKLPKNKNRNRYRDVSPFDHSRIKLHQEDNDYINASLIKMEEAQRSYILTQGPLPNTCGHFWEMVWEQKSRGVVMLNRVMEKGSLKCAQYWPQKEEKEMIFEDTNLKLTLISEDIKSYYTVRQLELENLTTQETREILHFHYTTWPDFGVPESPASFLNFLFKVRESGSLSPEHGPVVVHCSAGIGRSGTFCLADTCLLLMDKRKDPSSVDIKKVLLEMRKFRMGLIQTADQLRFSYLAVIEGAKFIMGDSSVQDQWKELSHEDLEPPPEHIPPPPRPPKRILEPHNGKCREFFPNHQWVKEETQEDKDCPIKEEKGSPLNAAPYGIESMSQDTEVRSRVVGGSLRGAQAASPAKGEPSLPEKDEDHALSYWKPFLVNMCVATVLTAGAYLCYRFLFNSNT
Summary of the method: (§1)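 In-house PTP1B (1−405) at 500 pM final, preincubated 10 min at 24 °C with compound (up to 500 μM), then EDT-pY-Y-RKG-amide (1.4 μM final) or pFYN (20 μM final) added; 1.5 h at 24 °C, humidified. Stopped with 200 μM orthovanadate. Competition AlphaScreen using biotin-Ahx-EDT-pY-Y-RKG-amide (2.5 nM), anti-pTyr antibody 4G10 (500 pM), beads (5 μg/mL each), 2 h at 24 °C. Read against on-plate substrate standard curve.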

[5] = biological target: T3, Tyrosine-protein phosphatase non-receptor type 1 (Homo sapiens); assay: Activation of human PTP1B (1 to 405 residues) at 500 uM preincubated for 10 mins followed by EDT-pY-Y-RKG-amide substrate addition and measured after 1.5 hrs by AlphaLISA assay; summary of the method: as §1
Homo sapiens [6] = species: Homo sapiens; assay: Binding affinity to human STEP46 (197 to 565 residues) expressed in Escherichia coli BL21(DE3) assessed as increase in melting temperature at 500 uM by SYPRO Orange dye based DSF
Summary of the method: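 STEP46 at 5 μM with 25× SYPRO Orange and 500 μM ligand (1% DMSO) in 20 mM HEPES pH 7.5, 50 mM NaCl, 1 mM TCEP, in duplicate. Heated 25 to 95 °C at 1 °C/min with reads every 0.5 °C. Tm taken from the minimum of the first-derivative curve; ΔTm relative to DMSO.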

Activity (Homo sapiens [1]): 28%
Activity [2]: Active
Activity [3]: inactive
Activity [4]: inactive
Activity [5]: inactive
ΔTm (Homo sapiens [6]): 1.4 °C
SMILES: N=C(N)Nc1cc(C2CCNCC2)cc(C(F)(F)F)c1
